UCH37 DUB inh: inhibitors of human deubiquitinating enzyme UCH37. Q9Y5K5. inhibition, % (no concentration beside the values). 330,000 compounds, 0.33% hits. purified proteasome/UCH37, Ub-AMC cleavage fluorescence;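 active = mean inhibition over replicate wells above about 20%, limit read from the data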
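Assay system: Proteasome-bound UCH37. Buffer or medium: pH 7.4 Tris-HCl (50 mM) with ovalbumin, ATP-MgCl2, DTT. Incubation: 30 min preincubation with enzyme, 25 min cleavage at room temperature. Measured by: fluorescence, ex 355 nm, em 460 nm. Read-out basis: percent inhibition. Control set: wells without proteasome as full block, compound-free enzyme plus substrate as uninhibited.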
ALR inh: blocks human ALR sulfhydryl oxidase activity; P55789; purified ALR, DTT oxidation, H2O2 HRP-luminol luminescence; inhibition, % (test concentration not listed); 290,000 compounds, 3.8% hits;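 active = mean replicate inhibition above about 79%, with every replicate also reaching it, limit read from the data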
Target sequence (P55789 whole entry, looked up): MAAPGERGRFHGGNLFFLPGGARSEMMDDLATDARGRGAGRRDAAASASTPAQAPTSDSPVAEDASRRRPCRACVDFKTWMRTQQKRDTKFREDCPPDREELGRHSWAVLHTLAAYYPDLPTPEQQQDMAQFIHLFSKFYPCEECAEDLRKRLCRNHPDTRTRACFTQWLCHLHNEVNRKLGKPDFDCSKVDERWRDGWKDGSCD
HDAC3 inh: blocks human histone deacetylase 3; O15379; inhibition, % at 8.3 µM; recombinant HDAC3, fluorogenic peptide/trypsin coupled, fluorescence; 320,000 compounds, 0.15% hits; in the data active = inhibition above about 26%, passing the limit was not always enough
FAS TE block: blocks the thioesterase domain of human fatty acid synthase. 360,000 compounds, 0.67% hits. P49327. inhibition, % at 15 µM. recombinant FAS-TE, OMFH fluorogenic substrate, fluorescence endpoint;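 active = compounds whose normalised, plate-corrected inhibition of enzyme fluorescence in the single-dose primary screen is 50% or more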
PfM18AAP inh: PfM18AAP enzyme inhibition. recombinant PfM18AAP, H-Glu-NHMec fluorogenic cleavage. inhibition, % at 7.35 µM. 290,000 compounds, 1.2% hits. AID 1822;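 active = inhibition above the campaign mean inhibition over all tested compounds plus 3 SD, cut at about 28% in these data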
Rtt109 HAT inh: inhibitors of Candida albicans Rtt109/Vps75 histone acetyltransferase; Q5AAJ8; purified Rtt109/Vps75, ThioGlo CoA-SH fluorescence, 4 h; inhibition, % at 34.9 µM; 330,000 compounds, 0.16% hits; AID 540336;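 active = inhibition of at least 50% in every replicate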
Target sequence (Q5AAJ8 whole entry, looked up): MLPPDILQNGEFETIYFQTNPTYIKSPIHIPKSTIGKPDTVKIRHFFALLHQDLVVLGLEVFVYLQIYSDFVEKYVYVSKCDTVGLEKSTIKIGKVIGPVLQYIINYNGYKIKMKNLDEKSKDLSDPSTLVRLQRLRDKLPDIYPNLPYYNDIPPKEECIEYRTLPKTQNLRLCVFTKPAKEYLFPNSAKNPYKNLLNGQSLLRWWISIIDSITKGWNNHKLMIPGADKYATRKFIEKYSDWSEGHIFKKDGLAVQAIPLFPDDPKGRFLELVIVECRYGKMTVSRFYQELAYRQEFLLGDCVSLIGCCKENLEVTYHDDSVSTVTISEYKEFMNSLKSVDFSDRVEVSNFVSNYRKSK
Numbers stand for hits. Rows were chosen to be rich in hits. Some 4.6% of all compounds tested hit in one or more screens of this group.

`N#CCC(=O)NN=Cc1ccccc1OC/C=C/c1ccccc1` gave UCH37 DUB inh inactive.
`Cc1cc(C)n2nc(C(=O)N/N=C/c3ccc(O)cc3)nc2n1` gave ALR inh 98.9, HDAC3 inh inactive, FAS TE block inactive, PfM18AAP inh inactive and Rtt109 HAT inh inactive.
`CCc1ccc(-c2cn(C3CCCCC3)c(=S)[nH]2)cc1` gave UCH37 DUB inh inactive, ALR inh 97, HDAC3 inh inactive, FAS TE block inactive, PfM18AAP inh inactive and Rtt109 HAT inh inactive.
`CC(C)(C)c1nnc(N/N=C/c2cc(Br)ccc2O)n(N)c1=O` gave ALR inh inactive, HDAC3 inh inactive, FAS TE block inactive, PfM18AAP inh 44 and Rtt109 HAT inh inactive.
COc1ccc(OCC(=O)Nn2c(-c3ccc(OC)cc3)nc3ccccc3c2=O)cc1 was read as UCH37 DUB inh inactive, HDAC3 inh inactive, FAS TE block inactive, PfM18AAP inh inactive and Rtt109 HAT inh inactive.
Screening Cc1ccc(S(=O)(=O)n2nc(OC(=O)c3ccco3)cc2N)cc1 returned UCH37 DUB inh inactive, ALR inh 98, HDAC3 inh 58, FAS TE block inactive, PfM18AAP inh inactive and Rtt109 HAT inh inactive.
`COc1cc2cccc(OC)c(=O)c2c(O)c1OC` gave UCH37 DUB inh inactive, HDAC3 inh inactive, FAS TE block inactive and PfM18AAP inh inactive.
Screening CSc1ccc(C=NNC(=O)c2sccc2C)cc1 returned UCH37 DUB inh inactive.
Screening CC1=C(C#N)c2nc(N)c(C#N)c(C)c2/C1=C\c1ccc(-c2ccccc2C(=O)O)o1 returned UCH37 DUB inh 22, FAS TE block inactive, PfM18AAP inh inactive and Rtt109 HAT inh inactive.
`NS(=O)(=O)c1cccc(NC(=O)CSc2ncnc3ccccc23)c1` gave UCH37 DUB inh inactive, ALR inh 99.3, HDAC3 inh inactive, FAS TE block inactive, PfM18AAP inh inactive and Rtt109 HAT inh inactive.
Screening O=C(CSC1CCCCC1)N1CCN(c2ccccc2)CC1 returned UCH37 DUB inh inactive, ALR inh 98, HDAC3 inh inactive, FAS TE block inactive, PfM18AAP inh inactive and Rtt109 HAT inh inactive.
Screening Oc1oc(-c2ccco2)nc1C=Nc1cccc(Cl)c1 returned UCH37 DUB inh inactive, ALR inh 96, HDAC3 inh inactive, FAS TE block inactive, PfM18AAP inh inactive and Rtt109 HAT inh inactive.
N#Cc1cc(C(=O)c2cc(F)ccc2O)cn(-c2nccs2)c1=O was read as UCH37 DUB inh inactive, ALR inh inactive, HDAC3 inh inactive, FAS TE block inactive, PfM18AAP inh inactive and Rtt109 HAT inh inactive.
Screening CC1(C(=O)N2CCN(c3ccccc3)CC2)CC1(Cl)Cl (stereo unspecified) returned UCH37 DUB inh inactive, ALR inh 96, HDAC3 inh inactive, FAS TE block inactive, PfM18AAP inh inactive and Rtt109 HAT inh inactive.
Screening CC(C)Cn1c(-c2csc3ccccc23)n[nH]c1=S returned UCH37 DUB inh inactive, ALR inh 95, HDAC3 inh inactive, FAS TE block inactive, PfM18AAP inh inactive and Rtt109 HAT inh inactive.
Screening CN(C)c1ccc(C=NNC(=S)NCc2ccccc2)cc1 returned UCH37 DUB inh inactive.
For Nc1cc(C(=O)O)ccc1Nc1ccc(F)c(F)c1 the results were UCH37 DUB inh inactive, ALR inh 97, HDAC3 inh inactive, FAS TE block inactive, PfM18AAP inh inactive and Rtt109 HAT inh inactive.
Screening N#CC(=NNc1ccc(S(=O)(=O)N2CCCCC2)cc1)C(N)=S returned UCH37 DUB inh inactive.
`CC1=NN(C(N)=S)C(=O)C1N=Nc1ccc(C)cc1C` (stereo unspecified) gave UCH37 DUB inh inactive, ALR inh 94.1, HDAC3 inh inactive and PfM18AAP inh inactive.
For COC(=O)NN=Cc1cc(Cl)cc(Cl)c1OCc1ccc(F)cc1 the results were UCH37 DUB inh inactive.
Screening O=C(O)CSc1cccc[n+]1[O-] returned UCH37 DUB inh inactive, ALR inh inactive, HDAC3 inh inactive, FAS TE block inactive, PfM18AAP inh inactive and Rtt109 HAT inh inactive.
CC(=O)Nc1ccc2c(c1)OCCO2 was read as UCH37 DUB inh inactive, HDAC3 inh inactive, FAS TE block inactive, PfM18AAP inh inactive and Rtt109 HAT inh inactive.
COc1cc(C(=O)Oc2ccccc2C=NNC(=O)c2ccc(C)c(Cl)c2)cc(OC)c1OC was read as UCH37 DUB inh inactive.
CC1=NN(C(=O)CSCc2ccccc2)C(O)(c2ccc(F)cc2)C1 (stereo unspecified) was read as UCH37 DUB inh 22, ALR inh inactive, HDAC3 inh inactive, FAS TE block inactive, PfM18AAP inh inactive and Rtt109 HAT inh inactive.
For N#Cc1cc(C(=O)c2ccccc2O)cn(-c2nccs2)c1=O the results were UCH37 DUB inh inactive, ALR inh 97, HDAC3 inh inactive, FAS TE block inactive, PfM18AAP inh inactive and Rtt109 HAT inh inactive.
Screening Cc1cc(C=NNC(=O)c2cccc(N(C)C)c2)c(C)n1-c1cc(C(=O)O)cc(C(=O)O)c1 returned UCH37 DUB inh inactive.
`COc1ccc(C(=O)ON=Cc2ccc(S(=O)(=O)c3ccc(Cl)cc3)nc2)cc1` gave UCH37 DUB inh inactive.
Screening COc1ccc(-n2cc(-c3ccc(C)cc3)[n+]3c2SCC3)cc1 returned UCH37 DUB inh 34.6, ALR inh inactive, HDAC3 inh inactive, FAS TE block inactive, PfM18AAP inh inactive and Rtt109 HAT inh inactive.
Screening Cn1ccc(C(=O)NN=Cc2ccncc2)n1 returned UCH37 DUB inh inactive.
CC(C)CN(C(=O)CN1CCN(c2ccc(O)cc2)CC1)c1c(N)n(CC(C)C)c(=O)[nH]c1=O was read as UCH37 DUB inh inactive, ALR inh 99, HDAC3 inh inactive, FAS TE block inactive, PfM18AAP inh inactive and Rtt109 HAT inh inactive.
Screening CNc1nc(N)c(C(=O)C23CC4CC(CC(C4)C2)C3)s1 returned UCH37 DUB inh inactive, ALR inh 98, HDAC3 inh inactive, FAS TE block inactive, PfM18AAP inh inactive and Rtt109 HAT inh inactive.
For Cc1oc(-c2ccccc2Cl)nc1CS(=O)CC(=O)NCc1cccs1 (stereo unspecified) the results were UCH37 DUB inh inactive, HDAC3 inh inactive, FAS TE block inactive, PfM18AAP inh inactive and Rtt109 HAT inh inactive.

Source: PubChem
